An excerpt weighted towards active compounds, which were near 1.9% of everything screened.
proCasp3 act: procaspase-3 (human) activation; P42574; recombinant procaspase-3 D3A, Ac-DEVD-pNA absorbance 405 nm; activation, % at 8.5 µM; 330,000 compounds, 0.11% hits;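 active means activation above the mean of all tested compounds plus 3 SD, cut at about 21% in these data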;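 further: 0% = DMSO alone and 100% = DMSO wells spiked with extra 5 µM PC-3 D3A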
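Assay system: Autoprocessing-dead procaspase-3 D3A mutant enzyme; also added: Ac-DEVD-pNA; doses: one concentration, 8.5 µM nominal, 0.8% DMSO; times: 1 h compound preincubation, 2 h substrate hydrolysis at 25 °C; technique: 405 nm absorbance of p-nitroaniline, reads at 0 and 120 min; measure: % activation between DMSO and enzyme-spiked controls; repeats: single replicate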
proCasp7 act: counter-screen for procaspase-3 activators: activators of human procaspase-7; 330,000 compounds, 0.093% hits; P55210; recombinant procaspase-7, Ac-DEVD-pNA absorbance 405 nm; D23A/D198A/D206A triple mutant, cannot self-cleave; scale: DMSO 0, 5 µM enzyme 100; activation, % at 8.5 µM;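 active means percent activation above the screen-wide mean plus 3 SD, cut at about 25% in these data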
Target sequence (P55210 whole entry D23A/D198A/D206A): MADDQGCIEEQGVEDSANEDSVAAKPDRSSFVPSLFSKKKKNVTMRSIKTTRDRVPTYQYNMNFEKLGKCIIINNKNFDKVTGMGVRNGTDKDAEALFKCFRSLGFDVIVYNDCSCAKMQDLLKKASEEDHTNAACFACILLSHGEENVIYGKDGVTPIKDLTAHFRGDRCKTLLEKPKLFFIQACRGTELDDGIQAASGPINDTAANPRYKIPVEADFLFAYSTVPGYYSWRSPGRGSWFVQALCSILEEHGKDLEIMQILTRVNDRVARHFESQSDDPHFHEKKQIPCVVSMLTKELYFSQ
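System: Uncleavable procaspase-7 mutant enzyme; Amount: 2 µM procaspase-7 mutant as dispensed; Schedule: 1 h compound preincubation, 2 h substrate cleavage, 25 °C; Measured by: 405 nm absorbance of p-nitroaniline; Evaluation: percent activation from buffer-corrected 0–120 min absorbance change; Control set: low DMSO alone, high DMSO plus 5 µM PC-7.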
IDE act: IDE (human) activation, cell-based; 340,000 compounds, 0.073% hits; HEK cells, FAbeta-B cleavage, fluorescence polarization; 0% vehicle, 100% cell-free pure enzyme wells; activation, % at 5.96 µM; P14735;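 active means activation above the mean of all tested compounds plus 3 SD, set per screening campaign, cut at about 17% in these data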
IDE inh: inhibitors of human insulin-degrading enzyme in cells; P14735; HEK cells, FAbetaB cleavage, fluorescence polarization; inhibition, % at 5.59 µM; 320,000 compounds, 0.41% hits; AID 434962;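 active means percent inhibition above the average of all tested compounds plus 3 SD, set per screening campaign, cut at about 16% in these data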;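 further: IDE supplied by intact live HEK cells; FP after avidin binding of uncleaved biotin substrate so inhibition keeps polarization high; 0% = DMSO wells and 100% = 60 µM reference IDE inhibitor Ii1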
PHOSPHO1 inh: blocks human PHOSPHO1 phosphatase activity; recombinant PHOSPHO1, absorbance phosphatase assay; 290,000 compounds, 1.1% hits; inhibition, % at 13.3 µM; Q8TCT1; in the data active means inhibition above about 60%
Target sequence (Q8TCT1 whole entry, looked up): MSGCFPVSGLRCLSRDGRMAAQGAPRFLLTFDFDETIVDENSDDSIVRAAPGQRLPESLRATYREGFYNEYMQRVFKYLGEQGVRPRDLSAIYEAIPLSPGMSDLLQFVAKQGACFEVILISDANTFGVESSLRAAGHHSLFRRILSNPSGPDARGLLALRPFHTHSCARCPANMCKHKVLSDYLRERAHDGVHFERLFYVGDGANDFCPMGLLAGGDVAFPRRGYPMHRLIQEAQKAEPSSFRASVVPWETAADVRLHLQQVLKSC
UBC13 polyUb: human UBC13 polyubiquitination inhibition | P61088 | UBC13 polyubiquitin chain formation, TR-FRET | 330,000 compounds, 0.47% hits | AID 485273 | inhibition, % at 20 µM; in the data active means inhibition above about 45%, passing the limit was not always enough
Numbers without * were called inactive.

Screening Cc1ccc(S(=O)(=O)NCC(C)n2cncn2)cc1 (stereo unspecified) returned proCasp3 act -2.6, proCasp7 act 2.4, IDE act -2.0, IDE inh 1.0, PHOSPHO1 inh 40.9 and UBC13 polyUb 2.1.
C=CCN=C1N[C@@H](c2cccc(C(F)(F)F)c2)C(C(=O)OC)=C(C)N1CC was read as proCasp3 act -0.8, proCasp7 act -2.7, IDE act 0.6, IDE inh 0.6, PHOSPHO1 inh -1.7 and UBC13 polyUb 5.5.
For COC(=O)c1ccc(CSc2nc3ccc(C)cc3[nH]2)o1 the results were proCasp3 act 2.7, proCasp7 act -3.8, IDE act -3.6, IDE inh 0.9, PHOSPHO1 inh 76.5* and UBC13 polyUb -0.6.
`O=C1c2cccc3cccc(c23)C(=O)N1CC1CCN(S(=O)(=O)c2ccccc2)CC1` gave IDE act -1.3.
`CN(C(=O)COC(=O)c1ccc(F)c(S(=O)(=O)N2CCOCC2)c1)C1CCS(=O)(=O)C1` (stereo unspecified) gave proCasp3 act -0.9, proCasp7 act 2.1, IDE act 0.5, IDE inh 5.7 and UBC13 polyUb -4.2.
NC(=O)c1cc(C(=O)c2ccc(Cl)cc2Cl)c[nH]1 was read as proCasp3 act -9.1, proCasp7 act -3.6, IDE act 4.4, IDE inh 1.9, PHOSPHO1 inh 64.3* and UBC13 polyUb 2.3.
`COc1ccc(C)cc1NC(=O)CSc1nnc(COc2ccc(Cl)cc2)n1Cc1ccco1` gave proCasp3 act 0.5, proCasp7 act 1.6, IDE act 4.5, IDE inh 4.2, PHOSPHO1 inh 22.8 and UBC13 polyUb -2.3.
For Cc1ccccc1C(=O)Nc1nnc(-c2ccco2)s1 the results were proCasp3 act -6.2, proCasp7 act 9.5, IDE act -1.1, IDE inh 5.4, PHOSPHO1 inh 16.6 and UBC13 polyUb 4.5.
CC1(C)Cc2c(cnn2-c2ccc(F)cc2)C(NC(=O)c2cnccn2)C1 (stereo unspecified) was read as proCasp3 act 6.6, proCasp7 act 2.3, IDE act 2.0, IDE inh 5.2, PHOSPHO1 inh -41.4 and UBC13 polyUb 1.3.
`O=C(CSc1nc2ccccc2n1CC(=O)N1CCOCC1)N1CCCC1` gave proCasp3 act -6.2, proCasp7 act 12.8, IDE act 2.9, IDE inh 2.3, PHOSPHO1 inh -5.8 and UBC13 polyUb -9.9.
`Cc1cc(Oc2cccc3c2S(=O)(=O)N(C2CCCC2)CC(COCc2ccccc2)O3)cc(C)c1C` (stereo unspecified) gave IDE act 1.9.
`O=C1CC2(CCCC2)CC(=O)N1c1ccccc1` gave proCasp3 act -2.1, proCasp7 act 5.0, IDE act 30.2*, IDE inh -0.9, PHOSPHO1 inh -7.7 and UBC13 polyUb -4.7.
`Cc1ccc(-n2nnnc2SCC(=O)c2cc(C)n(-c3cc(C)on3)c2C)c(C)c1` gave proCasp3 act -9.1, proCasp7 act -12.6, IDE act 1.0, IDE inh 1.2, PHOSPHO1 inh 75.4* and UBC13 polyUb 3.9.
Screening CN(C)c1ccc(NC(=O)CSc2nnc(-c3cccs3)n2Cc2ccco2)cc1 returned proCasp3 act -8.1, proCasp7 act 2.2, IDE act 2.9, IDE inh 3.9, PHOSPHO1 inh 89.9* and UBC13 polyUb -15.3.
`CC(C)(C)OC(=O)N1CCN(CCNC(=O)c2ccccc2)CC1` gave proCasp3 act -8.9, proCasp7 act 13.3, IDE act 0.1, IDE inh 0.6, PHOSPHO1 inh 32.6 and UBC13 polyUb 5.8.
For O=C(CC1C(=O)NCCN1Cc1ccc(Cl)c(F)c1)NC1CCCCC1 (stereo unspecified) the results were proCasp3 act 3.0, proCasp7 act -10.1, IDE act -0.5, IDE inh 0.6, PHOSPHO1 inh -17.4 and UBC13 polyUb -9.7.
For Cc1ccc(C)c(OCc2nnc(N)s2)c1 the results were proCasp3 act -7.5, proCasp7 act 5.5, IDE act -0.6, IDE inh 0.4, PHOSPHO1 inh 71.9* and UBC13 polyUb 2.7.
Cc1ccc(C)n1-c1cccc(C(=O)O)c1 was read as proCasp3 act -1.9, proCasp7 act 5.2, IDE inh 10.5, PHOSPHO1 inh 78.7* and UBC13 polyUb 16.3.
`Cc1cc(C)c[n+](-c2nc([O-])sc2C=O)c1` gave proCasp3 act 12.3, proCasp7 act -4.7, IDE act -1.1, IDE inh 4.0, PHOSPHO1 inh 96.2* and UBC13 polyUb 1.9.
For Nc1c(C(=O)NCc2ccco2)sc2nc(N3CCOCC3)c3c(c12)CCCC3 the results were proCasp3 act -29.7, proCasp7 act -45.6, IDE act -4.5, IDE inh 5.0, PHOSPHO1 inh 92.3* and UBC13 polyUb inconclusive.
Screening O=C1c2ccccc2C(=O)N1Cc1ccco1 returned proCasp3 act 7.2, proCasp7 act 0.4, IDE act 4.2, IDE inh 0.5, PHOSPHO1 inh 39.3 and UBC13 polyUb 16.2.
c1ccc2[nH]c(CN3CCOCC3)nc2c1 was read as proCasp3 act -0.7, proCasp7 act 2.4, IDE act 2.4, IDE inh -4.1, PHOSPHO1 inh 16.8 and UBC13 polyUb 1.0.
O=C(N/N=C/c1ccccc1)c1ccc2c(c1)OCO2 was read as proCasp3 act -5.0, proCasp7 act 5.3, IDE act 3.6, IDE inh 5.9 and UBC13 polyUb -5.2.
`COc1ccc(S(=O)(=O)N2CCOCC2)cc1NC(=O)CSc1n[nH]c(C(C)C)n1` gave proCasp3 act -1.6, proCasp7 act -5.3, IDE act 6.9, IDE inh 1.4, PHOSPHO1 inh 62.9* and UBC13 polyUb -0.4.
For O=[N+]([O-])c1ccccc1OCCCOc1cccc2cccnc12 the results were proCasp3 act 9.2, proCasp7 act -5.4, IDE act 0.9, IDE inh -1.5, PHOSPHO1 inh 13.9 and UBC13 polyUb 5.8.
For N#CCCN(C(=O)c1ccc2c(=O)n3c(nc2c1)CCCCC3)c1ccccc1 the results were proCasp3 act 8.3, proCasp7 act 2.6, IDE act 3.4, IDE inh -7.3, PHOSPHO1 inh 64.0* and UBC13 polyUb 5.8.
